Shown are actives, neighbours in structure and some others; about 3.4% of the full set was active somewhere.
ROMK primary – modulators of human ROMK potassium channel; P48048; Tet-inducible ROMK, thallium flux fluorescence; actives lie on both sides; B-score at 10 µM; actives 2% (n = 130,000); AID 1918;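 active means signal ratio slope over the read window, or its plate-corrected B-score, at least 3 SD from the plate mean, either direction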;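 further: B-score of the F/F0 ratio slope over 7 to 12 s after thallium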
KCC2 mod – modulates chloride dependent transport by human KCC2; KCC2 cells, thallium flux FluoZin-2 fluorescence; B-score of Tl+ flux slope (higher = more flux/activation; lower = inhibition) at 10 µM; actives 2.2% (n = 190,000); AID 1456;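 active means thallium flux slope and its plate-corrected score both differing from the plate sample mean at a set confidence after two filtering rounds, in either direction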;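 further: slope of fluorescence scaled to starting intensity during 10 to 20 s after thallium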
DTT redox prof – compounds producing H2O2 with reducing agent – biochemical, NIH compound library profiling, artefact control for MLSCN library redox annotation, primary screen; DTT-dependent redox cycling H2O2, phenol red/HRP absorbance; 100% = 100 µM peroxide control, 0% = buffer; activation, % at 10 µM; actives 0.03% (n = 200,000); AID 878;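 active means activation of at least 50% relative to the plate's high and low controls in the primary single-dose screen; inactive means activation below 50%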;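 further: compound incubated with DTT at 0.8 mM final as the reducing agent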
MDM2 E3 inh – blocks human Mdm2 ubiquitin ligase activity. Q00987. AID 1230. actives 0.11% (n = 210,000). cell-based MDM2 ubiquitination luciferase reporter, 2 h; 0 = plate control, 100 = twice control, blank-subtracted. signal enhancement, % at 5 µM;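 active means signal enhancement of 30% or more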;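 further: luminescence tracks abundance of the self-degrading MDM2-luciferase fusion protein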
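System: stable MDM2–luciferase fusion reporter cells / Input: 2000 cells seeded into each well / Schedule: 4 h settle plus 2 h compound, 37 °C / Compound: single-point 5 µM / Buffer or medium: cells held in DMEM / Benchmarks: control and blank well means / Evaluation: percent signal gain over controls, blank-subtracted / Measured by: luciferase luminescence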
PKD1 kinase inh – blocks activity of human protein kinase D1; actives 0.056% (n = 200,000); inhibition, % (test concentration not listed); PKD1 kinase fluorescence polarization assay; in the data active means inhibition above about 50%
Target sequence (Q15139 whole entry, looked up): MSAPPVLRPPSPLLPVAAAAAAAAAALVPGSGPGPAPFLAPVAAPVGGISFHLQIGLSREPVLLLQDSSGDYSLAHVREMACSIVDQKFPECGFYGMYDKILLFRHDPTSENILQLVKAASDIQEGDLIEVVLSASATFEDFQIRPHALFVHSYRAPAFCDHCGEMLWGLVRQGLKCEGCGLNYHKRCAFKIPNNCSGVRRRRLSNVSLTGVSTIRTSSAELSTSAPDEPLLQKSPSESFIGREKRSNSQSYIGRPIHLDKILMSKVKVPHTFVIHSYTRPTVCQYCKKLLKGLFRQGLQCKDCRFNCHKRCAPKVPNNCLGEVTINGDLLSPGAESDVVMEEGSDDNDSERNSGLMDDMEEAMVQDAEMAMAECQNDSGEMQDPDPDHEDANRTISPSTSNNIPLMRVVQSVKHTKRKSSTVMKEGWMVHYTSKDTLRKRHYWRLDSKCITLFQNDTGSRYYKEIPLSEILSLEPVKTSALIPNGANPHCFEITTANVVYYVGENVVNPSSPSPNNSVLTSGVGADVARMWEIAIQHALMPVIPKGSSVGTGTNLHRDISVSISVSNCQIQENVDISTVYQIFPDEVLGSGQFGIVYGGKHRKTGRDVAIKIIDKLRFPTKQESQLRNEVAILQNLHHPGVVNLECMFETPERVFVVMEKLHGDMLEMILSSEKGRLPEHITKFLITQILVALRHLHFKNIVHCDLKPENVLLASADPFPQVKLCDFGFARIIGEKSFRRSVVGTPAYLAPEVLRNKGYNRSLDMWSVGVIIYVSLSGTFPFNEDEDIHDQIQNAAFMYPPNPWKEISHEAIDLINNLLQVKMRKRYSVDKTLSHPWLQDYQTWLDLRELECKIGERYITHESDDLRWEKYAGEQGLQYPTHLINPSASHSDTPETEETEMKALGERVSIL
p97 inhibitor – inhibitors of human p97 ATPase. actives 0.42% (n = 220,000). AID 1481. P55072. recombinant p97 ATPase, Kinase-Glo ATP luminescence, 3 h. inhibition, % at 8 µM; in the data active means inhibition above about 15%;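 further: 0% = DMSO vehicle and 100% = wells lacking enzyme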
KCC2 secondary – KCC2 (human) modulation, secondary assay; shares compounds with KCC2 mod; AID 1713; HEK293-KCC2, thallium flux, FluoZin2 fluorescence; stronger effect = higher value; normalised thallium flux (F/F0 slope) at 10 µM; actives 15% (n = 3,700);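 active means thallium flux slope above the same plate's solvent-only control mean plus 3 SD; inconclusive means the two replicate wells disagree; inactive means no significant difference from solvent-only control wells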
KCC2 bumet counter – thallium flux persisting under bumetanide in KCC2 cells, counter-screen secondary assay; actives 49% (n = 3,700); HEK293-KCC2 + bumetanide/ouabain, thallium flux FluoZin2; stronger effect = higher value; shares compounds with KCC2 mod; AID 1714; normalized thallium flux at 10 µM;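 active means thallium entry rate above the same plate's blocked-transporter control wells by more than 3 SD; inconclusive means the two repeat wells disagree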;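 further: raw slope of fluorescence over initial fluorescence between 10 and 20 s after thallium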
KCC2 sec2 – KCC2 (human) modulation, second secondary assay; shares compounds with KCC2 mod; normalized thallium flux at 10 µM; actives 23% (n = 3,700); HEK293-KCC2, thallium flux FluoZin2 fluorescence; actives lie on both sides; F/F0 rise rate, 10–20 s post-thallium;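 active means thallium flux slope more than 3 SD above or below the plate's solvent-only control mean, mostly below; inconclusive means the two repeat wells disagreed; inactive means no significant shift from solvent-only controls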;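 further: raw slope with 0.1% DMSO as baseline and bumetanide as block control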
HEK293 Tl flux – acts in parental HEK cells, KCC2 counter-screen; shares compounds with KCC2 mod; HEK293 parental cells, thallium flux FluoZin2, ouabain; baseline-ratio fluorescence slope, 10–20 s after thallium; thallium flux rate (normalised fluorescence) at 10 µM; actives 46% (n = 3,700); AID 1716;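 active means thallium flux rate significantly above the same plate's solvent-only control wells, beyond their mean plus 3 SD; inconclusive means the two replicate wells gave conflicting results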
KCC2 ouabain – KCC2 (human) modulation, ouabain retest; shares compounds with KCC2 mod; HEK293-KCC2, thallium flux FluoZin2 fluorescence; bidirectional: low = inhibitor, high = activator; raw Tl+ flux slope (below DMSO = inhibition, above = activation) at 10 µM; actives 48% (n = 3,700);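 active means thallium flux slope beyond 3 SD from same-plate DMSO control mean in most replicates, usually higher, sometimes lower; inconclusive means repeat tests gave conflicting results; inactive means no significant difference from controls in most replicates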;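 further: slope of initial-normalized fluorescence between seconds 10 and 20 after thallium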
HEK counter2 – counter-screen for KCC2 modulators: effect in parental HEK293 cells | thallium flux slope at 10 µM | AID 1718 | thallium flux FluoZin-2 fluorescence slope | actives 33% (n = 3,700) | shares compounds with KCC2 mod;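 active means thallium flux slope above the same plate's solvent-control mean plus 3 SD in both duplicate wells; inconclusive means duplicate wells that disagreed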;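 further: run without ouabain in cells lacking the KCC2 cotransporter; slope of fluorescence scaled to its starting value between 10 and 20 s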
* hit, by the source's call; u = inconclusive; x = no result given.

SMILES | ROMK primary | KCC2 mod | DTT redox prof | MDM2 E3 inh | PKD1 kinase inh | p97 inhibitor | KCC2 secondary | KCC2 bumet counter | KCC2 sec2 | HEK293 Tl flux | KCC2 ouabain | HEK counter2
COc1ccc(-c2nn(-c3ccccc3)cc2/C=C(\CC(=O)O)c2nc3ccccc3s2)cc1OC | 0.88 | -3.8* | -2 | -3 | 0 | -1 | 0.007 | 0.006 | 0.031 | u | 0.014* | 0.01
COc1ccc(N=Nc2c(N)n[nH]c2N)cc1 | x | 0.14 | x | -13 | x | 7 | x | x | x | x | x | x
Cc1scc(C(=O)N/N=C/c2ccc(Cl)s2)c1C | -0.67 | 39* | 0 | -6 | 3 | 3 | u | 0.053* | 0.043* | 0.078* | 0.086* | 0.024*
O=C(CN1CCN(C/C=C/c2ccccc2)CC1)NCc1ccccc1 | x | -1.6 | 0 | -4 | 8 | -1 | x | x | x | x | x | x
COc1cc2c(cc1OC)C(c1cccs1)CC(=O)N2 (centres undefined) | 0.56 | x | 0 | -3 | -5 | 8 | 0.0063 | 0.0047 | 0.029 | 0.0081 | 0.019 | 0.011
O=C(O/N=C\c1ccc(N2CCCCC2)c([N+](=O)[O-])c1)c1cccc(Cl)c1 | -0.48 | 0.54 | -4 | -1 | 0 | 4 | x | x | x | x | x | x
CCOC(=O)Cc1cc(-c2ccc(OC)cc2)nc2ccc3ccccc3c12 | -1.3 | 0.99 | 0 | -2 | -5 | -1 | x | x | x | x | x | x
C=C1c2ccccc2NC(=S)N1Cc1ccc2c(c1)OCO2 | -0.15 | 9.9* | 0 | -27 | -2 | -1 | 0.0069 | 0.02* | 0.032 | 0.021* | 0.034* | 0.017*
CC(C)c1nnc(NC(=O)c2cccnc2)s1 | 0.44 | 7.8* | 0 | -1 | -6 | 1 | 0.016 | 0.0051 | 0.027 | 0.0073 | 0.016 | 0.011
CC1CCCCN1C(=O)CSc1ccc(-c2ccc(F)cc2)nn1 (centres undefined) | -0.42 | x | 0 | 6 | -6 | -6 | 0.01 | 0.0064 | 0.028* | 0.0044 | 0.017* | 0.011
CC(C)(C)c1cc(C(=O)NNC(=O)c2ccc(C(F)(F)F)cc2)no1 | x | 64* | x | -17 | x | 5 | 0.028* | 0.083* | u | 0.041* | 0.045* | 0.022*
Cc1ccc(/C=C/C(=O)c2cc(Br)ccc2OC(=O)c2ccco2)cc1 | x | -0.032 | 2 | -3 | -11 | 3 | x | x | x | x | x | x
COc1ccc(-c2cc(CCCC(=O)NCCc3ccccc3)no2)cc1 | 0.5 | -4.3* | x | -5 | x | -3 | 0.009 | 0.0067 | u | 0.007 | 0.016* | 0.01
CC(=O)c1c(C)[nH]c(-c2ccccc2)nc1=S | x | 14* | x | -12 | x | -13 | 0.017* | 0.022* | 0.031 | 0.013* | 0.025 | u
CCOc1ccc(-n2c(C)cc(/C=C3/C(=N)N4C(=NC3=O)SN=C4S(C)(=O)=O)c2C)cc1 | -0.021 | -1.7 | 0 | -8 | -1 | 2 | x | x | x | x | x | x
COc1ccc(NC(=S)N/C(=N/S(=O)(=O)c2ccc(C)cc2)c2ccccc2)cc1 | 0.47 | 4.2* | 7 | -15 | -4 | 2 | u | 0.02* | 0.032 | 0.013* | 0.026* | 0.012
Cc1cc(C)c2c(-n3cccc3)c(C(=O)NNS(=O)(=O)c3ccccc3)sc2n1 | x | x | 0 | 11 | 0 | 1 | x | x | x | x | x | x
O=C(COC(=O)c1cc(S(=O)(=O)N2CCOCC2)ccc1O)NCC1CCCO1 (centres undefined) | 0.049 | x | 0 | -15 | 2 | -2 | 0.011 | 0.0075 | 0.033 | 0.008 | 0.023 | 0.011
CCCN1C2CCCC1CC(NC(=O)c1ccccc1F)C2 (centres undefined) | x | 0.019 | 1 | -3 | -2 | 6 | x | x | x | x | x | x
C=CCn1c(Sc2ncc([N+](=O)[O-])s2)n[nH]c1=O | x | -3.5 | x | 0 | x | -4 | x | x | x | x | x | x
COc1ccc(C(=O)NNC(=S)NC(=O)c2cc(-c3ccccc3)nc3ccccc23)cc1 | x | 6.6* | 16 | -9 | 2 | 4 | 0.0072 | 0.017* | 0.032 | 0.022* | 0.026* | 0.015*
CCc1ccc(C(=O)COC(=O)c2cc([N+](=O)[O-])ccc2NCCO)cc1 | x | -4.3* | 0 | -3 | -8 | -6 | 0.0062 | 0.0053 | 0.023* | 0.0081 | 0.015* | 0.011
CCCCOCCCNC(=O)c1ccc([N+](=O)[O-])c(C)c1 | -0.6 | -0.55 | -1 | -5 | -4 | 6 | x | x | x | x | x | x
COc1ccc(Nc2nc(N3CCCC3)nc(N3CCCC3)n2)c(OC)c1 | -1.1 | -2.4* | 0 | -14 | -8 | 1 | u | 0.0066 | 0.034 | 0.0082 | 0.023 | 0.011
Cc1nc2c(Br)c3nc(C(F)(F)F)[nH]c3c(Br)c2[nH]1 | x | -7.6* | -1 | 0 | -17 | -2 | 0.0091 | 0.0063 | 0.037 | 0.0045 | 0.021 | 0.012
SMILES | ROMK primary | KCC2 mod | DTT redox prof | MDM2 E3 inh | PKD1 kinase inh | p97 inhibitor | KCC2 secondary | KCC2 bumet counter | KCC2 sec2 | HEK293 Tl flux | KCC2 ouabain | HEK counter2
C/C=C/C=C/[C@H]1Cc2cc(O)cc(O)c2O1 | x | -0.0057 | x | -19 | x | x | x | x | x | x | x | x
O=C(NC(=S)NCc1ccco1)c1ccccc1 | -0.39 | 19* | -1 | -10 | -9 | -2 | u | 0.036* | 0.035 | 0.015* | 0.028 | 0.013*
CCOCCCNCC(O)c1ccccc1 (centres undefined) | x | 0.56 | 0 | -12 | -6 | -1 | x | x | x | x | x | x
CCCC(=O)NC(c1ccc2c(c1)OCO2)c1cc(Cl)c2cccnc2c1O (centres undefined) | 0.76 | 4.1* | 0 | -2 | -2 | 2 | 0.0076 | 0.0057 | 0.03 | 0.0067 | 0.02 | 0.0086
Cc1cccc(N(C(=O)CCC(=O)Nc2ccccn2)C(C(=O)NC(C)C)c2ccc(O)cc2)c1 (centres undefined) | x | -3.5* | 1 | -12 | -11 | 0 | 0.0059 | 0.0047 | 0.029 | 0.0078 | 0.019 | 0.012
CC1(C)OC(=O)C(=Cc2ccc(-c3ccc(Cl)c(C(=O)O)c3)o2)C(=O)O1 | 0.3 | 1 | -2 | -3 | 2 | 10 | x | x | x | x | x | x
